ChEMBL document CHEMBL4038273, “MAO enzymes inhibitory activity of new benzimidazole derivatives including hydrazone and propargyl side chains” (Eur J Med Chem, 2017)

Columns and labels:
[1] = molecular target: T1, Amine oxidase [flavin-containing] A (Homo sapiens, UniProt P21397); test: (§1) Inhibition of recombinant human MAO-A expressed in baculovirus infected BTI insect cells using tyramine as substrate pretreated for 30 mins followed by substrate addition incubated for 30 mins measured at 5 mins interval by horse-radish peroxidase/amplex red-based fluorometric method
T1 sequence (P21397 whole entry): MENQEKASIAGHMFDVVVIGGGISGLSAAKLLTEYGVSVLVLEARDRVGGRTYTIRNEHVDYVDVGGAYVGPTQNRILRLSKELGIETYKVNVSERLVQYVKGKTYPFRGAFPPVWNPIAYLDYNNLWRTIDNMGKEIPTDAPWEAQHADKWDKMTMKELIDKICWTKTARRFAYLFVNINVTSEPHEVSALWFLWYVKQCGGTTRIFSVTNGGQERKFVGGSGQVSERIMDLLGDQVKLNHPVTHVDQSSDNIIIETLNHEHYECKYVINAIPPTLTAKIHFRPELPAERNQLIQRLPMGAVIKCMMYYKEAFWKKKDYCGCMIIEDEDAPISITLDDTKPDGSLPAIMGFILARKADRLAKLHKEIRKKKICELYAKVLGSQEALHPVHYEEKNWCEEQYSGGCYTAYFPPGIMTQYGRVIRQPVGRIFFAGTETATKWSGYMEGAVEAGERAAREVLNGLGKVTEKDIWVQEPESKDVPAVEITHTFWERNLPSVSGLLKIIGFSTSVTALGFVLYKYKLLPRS
In short: (§2)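 Recombinant hMAO-A (0.5 U/mL stock) or hMAO-B (0.64 U/mL stock) in phosphate buffer, preincubated with inhibitor (solutions 10^-3 to 10^-9 M in 2% DMSO) for 30 min at 37°C. Background-subtracted against DMSO control; quadruplicate.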

[2] = molecular target: T1, Amine oxidase [flavin-containing] A; test: as §1, with “cells at 10^-4 to 10^-3 uM” for “cells”, “method relative to control” for “method”; conditions: 0.5 h
In short: as §2, with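 “37°C. Working solution (HRP, Amplex Red, tyramine) then added for 30 min at 37°C, with fluorescence (Ex/Em 535/587 nm) read every 5 min.” for “37°C.”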

[3] = molecular target: T2, Amine oxidase [flavin-containing] B (Homo sapiens, UniProt P27338); test: as §1, with “MAO-B” for “MAO-A”, “cells at 10^-4 to 10^-3 uM” for “cells”; conditions: 0.5 h
T2 sequence (P27338 whole entry): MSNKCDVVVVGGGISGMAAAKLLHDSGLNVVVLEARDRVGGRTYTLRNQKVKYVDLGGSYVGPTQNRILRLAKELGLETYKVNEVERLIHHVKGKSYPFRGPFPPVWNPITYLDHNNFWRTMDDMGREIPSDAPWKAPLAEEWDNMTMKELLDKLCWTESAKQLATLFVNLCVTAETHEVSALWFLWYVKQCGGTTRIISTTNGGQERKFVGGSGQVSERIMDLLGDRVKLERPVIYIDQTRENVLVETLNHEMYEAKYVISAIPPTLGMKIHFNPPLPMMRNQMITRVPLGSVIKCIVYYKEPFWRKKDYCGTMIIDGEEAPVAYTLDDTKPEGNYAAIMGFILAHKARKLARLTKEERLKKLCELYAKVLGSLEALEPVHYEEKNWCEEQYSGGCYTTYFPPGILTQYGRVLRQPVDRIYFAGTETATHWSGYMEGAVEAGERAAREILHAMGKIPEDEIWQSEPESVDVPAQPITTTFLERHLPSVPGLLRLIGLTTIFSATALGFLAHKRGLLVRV
In short: as §2, with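 “37°C. Working solution (HRP, Amplex Red, tyramine) then added for 30 min at 37°C, with fluorescence (Ex/Em 535/587 nm) read every 5 min.” for “37°C.”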

[4] = molecular target: T2, Amine oxidase [flavin-containing] B; test: Inhibition of recombinant human MAO-B expressed in baculovirus infected BTI insect cells using tyramine as substrate pretreated for 30 mins followed by substrate addition incubated for 30 mins measured at 5 mins interval by horse-radish peroxidase/amplex red-based fluorometric method; type: cell-based
[5] = species: Homo sapiens; test: Selectivity index, ratio of IC50 for recombinant human MAO-A expressed in baculovirus infected BTI insect cells to IC50 for recombinant human MAO-B expressed in baculovirus infected BTI insect cells
In short: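 Selectivity index calculated as IC50(MAO-A)/IC50(MAO-B), with both IC50 values from the fluorometric tyramine/HRP/Amplex Red inhibition assay.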

IC50 [1] | inhibition (INH) [2] | inhibition (INH) [3] | IC50 [4] | Compound | Ratio IC50 [5]
≥ 1000 µM | Not Active | Not Active | ≥ 1000 µM | C#CCn1c(-c2ccc(C(=O)N/N=C/c3cccc(O)c3)cc2)nc2ccccc21 | –
≥ 1000 µM | Not Active | Not Active | ≥ 1000 µM | C#CCn1c(-c2ccc(C(=O)N/N=C/c3ccccc3OC)cc2)nc2ccccc21 | –
27.1 µM | – | – | 0.881 µM | C#CCn1c(-c2ccc(C(=O)N/N=C/c3ccc([N+](=O)[O-])s3)cc2)nc2ccccc21 | 30.7
19.6 µM | – | – | 10.3 µM | C#CCn1c(-c2ccc(C(=O)N/N=C/c3cc(O)cc(O)c3)cc2)nc2ccccc21 | 1.9
≥ 100 µM | < 50% | – | 12.2 µM | C#CCn1c(-c2ccc(C(=O)N/N=C/c3cccn3C)cc2)nc2ccccc21 | > 8.22
2.82 µM | – | – | 1.97 µM | C#CCn1c(-c2ccc(C(=O)N/N=C/c3ccc(O)cc3)cc2)nc2ccccc21 | 1.43
53.5 µM | – | – | 18.5 µM | C#CCn1c(-c2ccc(C(=O)N/N=C/c3cccc(OC)c3OC)cc2)nc2ccccc21 | 2.89
≥ 1000 µM | Not Active | Not Active | ≥ 1000 µM | C#CCn1c(-c2ccc(C(=O)N/N=C/c3ccc[nH]3)cc2)nc2ccccc21 | –
43.3 µM | – | – | 1.94 µM | C#CCn1c(-c2ccc(C(=O)N/N=C/c3ccc(OC)cc3)cc2)nc2ccccc21 | 22.3
≥ 100 µM | < 50% | – | 10.2 µM | C#CCn1c(-c2ccc(C(=O)N/N=C/c3ccc(Cl)cc3)cc2)nc2ccccc21 | > 9.85
≥ 1000 µM | Not Active | Not Active | ≥ 100 µM | C#CCn1c(-c2ccc(C(=O)N/N=C/c3cccs3)cc2)nc2ccccc21 | –
≥ 100 µM | < 50% | – | 12.6 µM | C#CCn1c(-c2ccc(C(=O)N/N=C/c3cccc(OC)c3)cc2)nc2ccccc21 | > 7.93
≥ 100 µM | < 50% | – | 25.2 µM | C#CCn1c(-c2ccc(C(=O)N/N=C/c3cc(OC)cc(OC)c3)cc2)nc2ccccc21 | > 3.96
